Measurements as given in ChEMBL document CHEMBL1140412, “F-18 stilbenes as PET imaging agents for detecting beta-amyloid plaques in the brain” (J Med Chem, 2005).

Target: Amyloid-beta precursor protein (Homo sapiens, UniProt P05067)
Assay: Inhibition constant for I-125-IMPY binding to amyloid plaques in Alzheimers disease brain homogenates
Type: tissue-based
Outline: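 Competition binding in pooled postmortem AD cortical homogenates (dissected gray/white matter, ~100 mg wet tissue/ml PBS pH 7.4; 20-50 μg per tube). [¹²⁵I]IMPY at 0.04-0.06 nM; inhibitors 10^-5-10^-10 M in PBS with 0.1% BSA. Nonspecific binding with 600 nM IMPY. Incubated 2 hr at 37°C, GF/B filtration, PBS washes, gamma counting. Ki from nonlinear regression.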

Amyloid-beta precursor protein, sequence (P05067 whole entry): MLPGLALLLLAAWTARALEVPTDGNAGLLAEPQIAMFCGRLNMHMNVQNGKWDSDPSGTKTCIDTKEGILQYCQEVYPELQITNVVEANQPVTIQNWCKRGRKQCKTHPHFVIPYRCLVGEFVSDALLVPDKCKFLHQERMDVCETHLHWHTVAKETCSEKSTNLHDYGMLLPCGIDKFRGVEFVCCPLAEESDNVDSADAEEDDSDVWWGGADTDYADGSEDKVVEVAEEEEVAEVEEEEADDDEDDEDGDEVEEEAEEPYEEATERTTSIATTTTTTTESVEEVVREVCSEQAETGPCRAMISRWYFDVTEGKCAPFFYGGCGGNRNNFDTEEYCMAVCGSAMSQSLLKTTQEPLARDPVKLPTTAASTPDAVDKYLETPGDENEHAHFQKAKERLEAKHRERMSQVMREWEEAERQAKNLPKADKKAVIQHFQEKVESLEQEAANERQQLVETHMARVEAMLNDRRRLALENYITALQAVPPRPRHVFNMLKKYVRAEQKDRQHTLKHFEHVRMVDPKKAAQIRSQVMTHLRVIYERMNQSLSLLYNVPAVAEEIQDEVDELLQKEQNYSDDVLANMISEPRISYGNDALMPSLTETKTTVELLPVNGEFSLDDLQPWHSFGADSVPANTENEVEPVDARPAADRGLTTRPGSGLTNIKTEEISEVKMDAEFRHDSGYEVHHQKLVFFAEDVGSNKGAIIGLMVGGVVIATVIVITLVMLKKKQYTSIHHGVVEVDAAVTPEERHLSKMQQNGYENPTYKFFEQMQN

Row | Ki | Structure (SMILES)
1 | 32.5 nM | CNc1ccc(/C=C/c2ccc(OCC(CO)CO)cc2)cc1
2 | 80 nM | CN(C)c1ccc(/C=C/c2ccc(OCC(CO)Cc3ccc(Br)cc3)cc2)cc1 (stereo not given)
3 | 150 nM | Cc1ccc(S(=O)(=O)OCC(CO)COc2ccc(/C=C/c3ccc(N(C)C)cc3)cc2)cc1 (stereo not given)
4 | 38 nM | CN(C)c1ccc(/C=C/c2ccc(OCC(CO)CO)cc2)cc1
5 | 59 nM | CN(C)c1ccc(/C=C/c2ccc(OCC3COC(C)(C)OC3)cc2)cc1
